Screening data deposited in PubChem BioAssay by several laboratories.
In the library only some 4% were active in any assay of this set; here they are far more common.
PHOSPHO1 block = inhibitors of human PHOSPHO1 phosphatase | inhibition, % at 13.3 µM | hit rate 1.1% among 290,000 | recombinant PHOSPHO1, absorbance phosphatase assay | Q8TCT1; in the data active = inhibition above about 60%
Target sequence (Q8TCT1 whole entry, looked up): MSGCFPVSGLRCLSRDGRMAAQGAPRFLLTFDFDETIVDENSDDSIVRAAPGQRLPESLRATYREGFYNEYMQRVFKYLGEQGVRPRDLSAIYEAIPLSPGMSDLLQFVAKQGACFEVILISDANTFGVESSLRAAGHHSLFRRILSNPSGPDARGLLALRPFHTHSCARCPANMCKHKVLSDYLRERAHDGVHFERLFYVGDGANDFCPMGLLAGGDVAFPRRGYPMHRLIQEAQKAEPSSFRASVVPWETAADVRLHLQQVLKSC
KCNQ1 act = human KCNQ1 channel potentiation or activation; CHO-K1 KCNQ1, thallium flux FluxOR fluorescence; hits give high values; hit rate 0.35% among 310,000; P51787; B-score at 10 µM;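 active = fluorescence ratio B-score, a plate-corrected score, at least three library SD, with initial intensity B-score within 5 SD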
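Assay system: CHO-K1 cells stably expressing KCNQ1; Medium: assay buffer with matched DMSO; Also added: K+/Tl+ depolarizing stimulus; Dosing: single dose; Timing: dye 90 min, compound 20 min, room temperature; Measured by: kinetic FluxOR thallium fluorescence, 10-s 1-Hz baseline, 110-s post-stimulus read; Read-out: peak-minus-minimum fluorescence over initial fluorescence, negative-control normalized, B-scored.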
KCNK3 block = human KCNK3 channel inhibition, primary screen; O14649; CHO-KCNK3 thallium flux, FluxOR fluorescence; hits give low values; B-score at 10 µM; hit rate 0.84% among 340,000; AID 602410;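 active = B-score under library mean minus 4 SD, starting fluorescence ratio at most library mean plus 5 SD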;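 also: more negative B-score means stronger inhibition of thallium flux through KCNK3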
KCNQ1 inh = inhibitors of human KCNQ1 potassium channel. P51787. CHO-K1 KCNQ1, FluxOR thallium flux fluorescence; hits give high values. B-score at 10 µM. hit rate 1.3% among 310,000. AID 2642;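 active = compounds whose thallium flux B-score, printed positive for inhibition, exceeds three library SD while starting fluorescence stays within three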;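 also: channel opened by potassium depolarization with thallium stimulus after 20 min compound exposure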
KCNK9 inh = blocks the human KCNK9 two-pore domain potassium channel; Q9NPC2; HEK293 KCNK9, FluxOR thallium flux fluorescence; hits give low values; B-score at 10 µM; hit rate 1.2% among 310,000; AID 488922;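 active = ratio B-score over 3 SD below the library mean, with starting fluorescence within 5 SD of its mean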;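 also: negative B-score means less thallium flux so channel inhibition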
Target sequence (Q9NPC2 whole entry, looked up, the tested form may be a part): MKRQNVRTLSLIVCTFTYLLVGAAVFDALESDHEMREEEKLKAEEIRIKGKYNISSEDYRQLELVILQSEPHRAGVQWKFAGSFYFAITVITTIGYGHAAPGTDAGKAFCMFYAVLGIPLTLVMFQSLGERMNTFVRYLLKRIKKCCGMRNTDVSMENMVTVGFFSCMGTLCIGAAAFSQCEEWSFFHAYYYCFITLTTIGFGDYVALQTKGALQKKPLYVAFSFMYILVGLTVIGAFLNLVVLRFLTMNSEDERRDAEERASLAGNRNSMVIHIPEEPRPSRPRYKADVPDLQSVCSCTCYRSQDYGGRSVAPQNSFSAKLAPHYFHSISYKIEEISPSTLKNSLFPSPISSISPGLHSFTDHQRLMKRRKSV
hERG rescue = shields human hERG channel from block by proarrhythmic agents; Q12809; activation (rescue from dofetilide block), less the hit threshold, % at 10 µM; CHO-hERG, FluxOR thallium flux, dofetilide IC70 present; hit rate 0.51% among 310,000;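 active = activation above the mean of controls blocked by dofetilide plus 5 SD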;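 also: thallium influx through hERG after potassium depolarization seen as dye fluorescence rise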
* = called active by the depositor; i = inactive; . = no result shown.

SMILES | PHOSPHO1 block | KCNQ1 act | KCNK3 block | KCNQ1 inh | KCNK9 inh | hERG rescue
N#C/C(=C(/O)c1ccc(-c2cccc([N+](=O)[O-])c2)o1)c1nc2ccccc2s1 | 37.7 | i | i | 7* | i | -10.5
COc1ccc(/C=N/NC(=O)c2cc(C34CC5CC(CC(C5)C3)C4)[nH]n2)cc1O | 25.6 | i | i | 6* | i | -11.8
CCCN(Cc1ccccc1)C(=S)Nc1ccc(SC(F)F)cc1 | 4.4 | i | i | 6* | i | -10.4
COc1ccc(NC(=O)CN2CCN(c3ccccc3)CC2)cc1 | 29.5 | i | i | i | i | -3.1
Cc1cc(C)n(-c2cc(O)c(-n3nc(C)cc3C)cc2O)n1 | 36.7 | i | i | i | i | -1.0
O=c1[nH]c2cc(Cl)cc(Cl)c2[nH]c1=O | 15.4 | i | i | i | i | -9.5
Cc1ccccc1OCC(=O)NNC(=S)NC(=O)c1ccco1 | 98.7* | i | i | i | i | -21.0
CC(=O)Nc1c2c(nn1-c1ccc(C)cc1)CS(=O)(=O)C2 | 33.7 | i | i | i | i | -4.5
Cc1cc(Cl)c(OCCCN(C)C)c(Br)c1 | 62.7* | i | i | i | i | -6.8
Cc1cc(C(=O)CSc2nc3ccccc3[nH]2)c(C)n1C | 50.6 | i | i | i | i | -6.4
Cc1ccc(Cl)cc1N(CC(=O)Nc1cccc(N(C)S(C)(=O)=O)c1)S(C)(=O)=O | 33.5 | i | i | i | i | -18.5
COC(=O)c1cc(NC(=O)CN(c2ccc3c(c2)OCO3)S(C)(=O)=O)ccc1Cl | -24.6 | i | i | i | -7.42* | -10.1
Cn1c(=O)c2[nH]c(CCc3ccncc3)nc2n(C)c1=O | . | . | i | . | . | .
Oc1ccc(Nc2nc(N3CCCC3)c3ccccc3n2)cc1 | 16.8 | i | i | i | i | -13.0
CC(=O)c1ccc(NC(=O)c2ccn[nH]2)cc1 | 28.1 | i | i | i | i | -9.5
CCCCC(=O)Nc1nc(C)c(-c2csc(Nc3cc(OC)ccc3OC)n2)s1 | 69.5* | i | i | i | -7.82* | -21.2
CCOc1ccc(-c2cnc(NCc3cccc4ccccc34)n2CCOC)cc1 | 24.1 | i | -9.46* | 10* | i | -30.3
O=[N+]([O-])c1ccc(NC(=S)N2CCc3ccccc32)cc1 | 13.0 | i | i | 9* | i | -10.3
Brc1ccc(-c2nnc3sc(CNCc4ccc5c(c4)OCO5)cn23)cc1 | -14.1 | i | i | i | i | -7.9
Cc1ccc(S(=O)(=O)c2c(C)nn(C(C)(C)C)c2OC(=O)C2CCCC2)cc1 | 35.4 | i | -8.82* | i | -8* | -2.6
CC(C)=C(NC(=O)c1ccccc1)C(=O)NCCc1nc2ccccc2[nH]1 | 64.0* | i | i | i | i | -5.6
COC(=O)CNC(c1ccccc1)c1cc(Br)ccc1NC(=O)CCN1CCOCC1 (centres undefined) | -46.2 | i | i | i | i | -9.8
O=c1c2ccccc2nc(SCc2ccc(F)cc2Cl)n1CCCN1CCOCC1 | 34.7 | i | i | i | i | -12.4
Cc1ccc(S(=O)(=O)N2CCOCC2)cc1C(=O)Nc1cc(Cl)ccc1N1CCOCC1 | . | . | i | . | . | .
CCOc1ccccc1N(C)C(=O)c1ccc2c(=O)n3c(nc2c1)CCCCC3 | 58.3 | i | i | i | i | -7.0
SMILES | PHOSPHO1 block | KCNQ1 act | KCNK3 block | KCNQ1 inh | KCNK9 inh | hERG rescue
Cc1ccc(Cn2c(N)nc3ccccc32)cc1 | 23.9 | i | i | i | i | -3.8
COc1cccc(/C=N/n2c(=S)n(C)c3ccccc32)c1OC | 73.3* | i | i | i | i | -15.0
CN(CCOc1cccc(C(F)(F)F)c1)Cc1ccccc1 | 17.9 | i | i | i | i | -13.0
COc1ccc(NC(=O)C(=O)NNC(=O)c2cccs2)c(OC)c1 | 33.8 | 22* | i | i | i | 12.1*
CN(CC(=O)Nc1ccc2c(c1)OCCO2)S(=O)(=O)c1cccc2cccnc12 | 4.3 | i | i | i | i | -3.4
COc1ccc(NC(=S)NNc2ccc([N+](=O)[O-])cc2S(=O)(=O)Nc2ccc(C)cc2C)cc1 | 27.1 | i | i | 7* | i | -24.5
N#Cc1ccc(NC(=O)CSc2n[nH]c(=O)n2C2CC2)cc1 | . | . | i | . | . | .
Cc1c(CNCCc2ccc(Cl)cc2)c(C(=O)O)c(C)n1Cc1ccccc1 | 39.8 | i | i | i | i | -30.7
COC(=O)c1ccccc1S(=O)c1snnc1C (centres undefined) | -9.5 | i | i | i | i | -7.5
C=CCn1c(=S)[nH]c2sc3c(c2c1=O)CCCC3 | -126.9 | 65* | i | i | i | 12.1*
CC(C)(C)c1cc(N/C=C\c2nnnn2-c2ccc(Br)cc2)no1 | -12.7 | i | i | i | i | 7.3*
COCCNC(=O)c1ccc(NC(=O)C2(c3ccccc3)CCCC2)cc1 | 29.5 | i | i | i | i | 7.5*
COc1ccc(C(=O)NNC(=O)c2ccc(S(=O)(=O)N3CC(C)OC(C)C3)cc2)cc1 (centres undefined) | 41.7 | i | i | 7* | i | -6.7
O=c1oc2ccccc2c(Cl)c1CN1CCCCC1 | 36.8 | 15* | i | i | i | 1.4
O=C1Nc2ccccc2/C1=C/c1cnc(-c2ccccc2)[nH]1 | -1.3 | i | i | i | -6.62* | -5.0
COc1ccc(C(=O)O/N=C(\N)Cc2ccc([N+](=O)[O-])cc2)c(OC)c1 | 11.9 | i | i | i | i | -10.2
CN1C(C(=O)c2ccccc2)=C(N)c2ccccc2S1(=O)=O | 64.2* | i | i | i | i | -6.2
CC(OC(=O)C1CCN(c2ccc(C(F)(F)F)cn2)CC1)C(=O)NC1CCCCC1C (centres undefined) | . | . | i | . | . | .
COc1ccc2ccc3cccc[n+]3c2c1 | . | . | i | . | . | .
COc1nc(C)cc(C)c1S(=O)(=O)c1ccccc1 | 50.4 | i | i | i | i | -2.6
